Test results from ChEMBL document CHEMBL4706641, “Novel Carboline Fungal Histone Deacetylase (HDAC) Inhibitors for Combinational Treatment of Azole-Resistant Candidiasis” (J Med Chem, 2021).
Converted amounts (≈) assume the structure as drawn. The source made the active and inactive calls. The rule behind the calls is not given here.

Assays:
[1] = tested on: Candida albicans; experiment: Antifungal activity against Candida albicans 0304103 incubated for 48 hrs by microdilution assay; format: functional; details: Candida albicans, 0304103, read-out: MIC80
How it was run: (§1)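 Checkerboard broth microdilution per CLSI M27-A3 (modified), clinical Candida isolates. Exponential cells in RPMI 1640 (MOPS-buffered) at 10³ cells/mL; fluconazole 0.25–64 μg/mL crossed with test compound 2–64 μg/mL (final). 48 h at 35 °C; OD630 read with background subtracted. MIC80 = 80% growth inhibition; FICI ≤0.5 synergy, >4 antagonism.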

[2] = tested on: Candida albicans; experiment: Synergistic antifungal activity against Candida albicans 0304103 incubated for 48 hrs in presence of fluconazole by microdilution assay; format: functional; how it was run: as §1
[3] = tested on: Candida albicans; experiment: Synergistic antifungal activity against Candida albicans 0304103 assessed as potentiation of fluconazole antifungal activity by measuring FICI incubated for 48 hrs in presence of fluconazole by checkerboard microdilution assay; format: functional; how it was run: as §1
[4] = tested on: Candida albicans; experiment: Synergistic antifungal activity against azole-resistant Candida albicans assessed as potentiation of ITC antifungal activity by measuring ITC incubated for 48 hrs in presence of fluconazole by checkerboard microdilution assay; format: functional
[5] = tested on: Nakaseomyces glabratus; experiment: Synergistic antifungal activity against Candida glabrata assessed as potentiation of ITC antifungal activity by measuring ITC incubated for 48 hrs in presence of fluconazole by checkerboard microdilution assay; format: functional, organism-based
[6] = tested on: [Candida] auris; experiment: Synergistic antifungal activity against Candida auris assessed as potentiation of VRC antifungal activity by measuring VRC incubated for 48 hrs in presence of fluconazole by checkerboard microdilution assay; format: functional, organism-based; details: Candidozyma auris
[7] = tested on: Candida tropicalis; experiment: Synergistic antifungal activity against Candida tropicalis assessed as potentiation of VRC antifungal activity by measuring VRC incubated for 48 hrs in presence of fluconazole by checkerboard microdilution assay; format: functional, organism-based
[8] = tested on: Candida albicans; experiment: Synergistic antifungal activity against Candida albicans 0304103 at 8 ug/ml incubated for 48 hrs in presence of 32 ug/ml fluconazole by microdilution assay; format: functional, organism-based; details: dose 8.0 µg/ml
[9] = tested on: Candida albicans; experiment: Antifungal activity against Candida albicans 0304103 at 32 ug/ml incubated for 48 hrs by microdilution assay; format: functional, organism-based; details: dose 32.0 µg/ml
[10] = tested on: Candida albicans; experiment: Antifungal activity against Candida albicans 10061 incubated for 48 hrs by microdilution assay; format: functional; how it was run: as §1
[11] = tested on: Pichia kudriavzevii; experiment: Antifungal activity against Candida krusei 10153 incubated for 48 hrs by microdilution assay; format: functional; how it was run: as §1
[12] = tested on: Candida albicans; experiment: Synergistic antifungal activity against Candida albicans 9172 incubated for 48 hrs in presence of fluconazole by microdilution assay; format: functional; how it was run: as §1
[13] = tested on: Candida albicans; experiment: Synergistic antifungal activity against Candida albicans 9884 incubated for 48 hrs in presence of fluconazole by microdilution assay; format: functional; how it was run: as §1
[14] = tested on: Candida albicans; experiment: Synergistic antifungal activity against Candida albicans 10061 incubated for 48 hrs in presence of fluconazole by microdilution assay; format: functional; how it was run: as §1
[15] = tested on: Candida albicans; experiment: Synergistic antifungal activity against Candida albicans 4108 incubated for 48 hrs in presence of fluconazole by microdilution assay; format: functional; how it was run: as §1
[16] = tested on: Candida albicans; experiment: Antifungal activity against Candida albicans 0304103 infected in ICR mouse model of candidiasis assessed as reduction in kidney fungal burden at 10 mg/kg, ip dosed 24 hrs post infection and co-treated with 1 mg/kg, ip fluconazole and measured after 5 days; format: functional, organism-based; details: time 5.0 day
[17] = target: Histone deacetylase (Homo sapiens) (UniProt Q13547+O15379+Q9UBN7+Q92769+Q9UQL6+Q8WUI4+Q9BY41+Q96DB2+P56524+Q9UKV0+Q969S8); experiment: Inhibition of HDAC in HUVEC using Boc-Lys(Ac)-AMC substrate incubated for 18 hrs by fluorescence based assay; format: protein assay
How it was run: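 Human total HDAC in whole HUVEC cells: about 15000 cells/well, 24 h at 37 °C/5% CO₂ before compound; then Boc-Lys(Ac)-AMC 33 μM, 37 °C 6 h, trypsin/Nonidet P-40 stop 2 h, fluorescence Ex 360/Em 460 nm. Inhibition relative to control after blank subtraction; three independent experiments.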

[18] = target: Histone deacetylase 1 (Homo sapiens, UniProt Q13547); experiment: Inhibition of human HDAC1 pre-incubated for 5 mins before substrate addition and measured after 30 mins by fluorescence based assay
Histone deacetylase 1, sequence (Q13547 whole entry): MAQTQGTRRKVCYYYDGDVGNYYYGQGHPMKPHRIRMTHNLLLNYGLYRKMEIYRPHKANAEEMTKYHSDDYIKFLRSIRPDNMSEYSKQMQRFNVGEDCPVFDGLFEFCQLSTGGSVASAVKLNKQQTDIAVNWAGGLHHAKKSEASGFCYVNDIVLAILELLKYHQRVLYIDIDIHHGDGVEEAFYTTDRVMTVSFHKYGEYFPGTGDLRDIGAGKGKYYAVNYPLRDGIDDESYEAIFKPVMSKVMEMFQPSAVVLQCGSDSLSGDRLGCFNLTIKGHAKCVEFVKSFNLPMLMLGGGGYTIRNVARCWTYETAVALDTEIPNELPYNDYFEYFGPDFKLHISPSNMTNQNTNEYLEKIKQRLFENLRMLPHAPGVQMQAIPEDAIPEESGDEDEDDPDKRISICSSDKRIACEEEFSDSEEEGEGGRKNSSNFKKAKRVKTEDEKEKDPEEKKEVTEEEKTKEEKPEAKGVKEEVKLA

[19] = Toxicity in HUVEC; format: cell-based; details: human, HUVEC cells
[20] = Toxicity in human L02 cells; format: cell-based
[21] = Toxicity in HUVEC in presence of fluconazole; format: cell-based; details: human, HUVEC cells
[22] = tested on: Candida albicans; experiment: Down regulation of ERG11 mRNA expression in Candida albicans 0304103 at 32 ug/ml incubated for 24 hrs in presence of 32 ug/ml fluconazole by RT-PCR analysis; format: functional; details: dose 32.0 µg/ml
How it was run: (§2)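 C. albicans 0304103 (initial 1 × 10⁶ cells/mL) treated with DMSO, fluconazole 32 μg/mL, compound 32 μg/mL, or both in YEPD medium, 35 °C for 24 h. Total RNA extracted, reverse transcribed, real-time PCR for 40 cycles; fold change by 2^−ΔΔCt with ACT1 as internal control.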

[23] = tested on: Candida albicans; experiment: Down regulation of CDR1 mRNA expression in Candida albicans 0304103 at 32 ug/ml incubated for 24 hrs in presence of 32 ug/ml fluconazole by RT-PCR analysis; format: functional; details: dose 32.0 µg/ml; how it was run: as §2
[24] = tested on: Candida albicans; experiment: Up-regulation of CDR2 mRNA expression in Candida albicans 0304103 at 32 ug/ml incubated for 24 hrs by RT-PCR analysis; format: functional; details: dose 32.0 µg/ml; how it was run: as §2
[25] = tested on: Candida albicans; experiment: Down regulation of CDR2 mRNA expression in Candida albicans 0304103 at 32 ug/ml incubated for 24 hrs in presence of 32 ug/ml fluconazole by RT-PCR analysis; format: functional; details: dose 32.0 µg/ml; how it was run: as §2
[26] = tested on: Candida albicans; experiment: Inhibition of pre-formed biofilms in Candida albicans 0304103 at 64 ug/ml incubated for 24 hrs in presence of fluconazole by XTT reduction assay; format: functional; details: dose 64.0 µg/ml
How it was run: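 Mature biofilms grown 24 h at 37 °C from C. albicans 0304103 (1.0 × 10⁶ CFU/mL in RPMI 1640), then treated with drugs alone or combined as in the formation assay; viability by XTT reduction at OD490. Three independent experiments; t-test versus control.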

[27] = tested on: Candida albicans; experiment: Antifungal activity against Candida albicans 0304103 infected in ICR mouse model of candidiasis assessed as reduction in fungal invasion by measuring clusters of fungal infiltration in renal pelvis at 10 mg/kg, ip dosed 24 hrs post infection and measured after 5 days by H and E staining based microscopical analysis; format: functional, organism-based; details: time 5.0 day
How it was run: (§3)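 Two ICR mice per group, infected and treated as in the kidney burden model (IV 5 × 10⁵ C. albicans 0304103; IP compound 10 mg/kg, fluconazole 1 mg/kg, or combination, 5 days). Kidneys fixed in 4% paraformaldehyde, paraffin-embedded, 4 μm sections, H&E stained, examined at 40× and 200×.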

[28] = tested on: Candida albicans; experiment: Antifungal activity against Candida albicans 0304103 infected in ICR mouse model of candidiasis assessed as reduction in fungal invasion by measuring clusters of fungal infiltration in renal pelvis/medulla at 10 mg/kg, ip dosed 24 hrs post infection and co-treated with 1 mg/kg, ip fluconazole and measured after 5 days by H and E staining based microscopical analysis; format: functional, organism-based; details: time 5.0 day; how it was run: as §3

In the case of `O=C(Cc1ccc(OCCCn2c3c(c4cccc(Cl)c42)CCNC3)cc1)NO`, the MIC80 [1] is reported as greater than 64 µg/mL, the MIC80 [2] is reported as 2 µg/mL and the “fractional inhibitory concentration index (FICI)” value [3] is reported as 0.035. For the same compound, the “fractional inhibitory concentration index (FICI)” value [4] was 0.035, the Activity [5] was “Active” and the Activity [6] was “Active”. The Activity [7] was “Active”, the Activity [8] was “inactive” and the Activity [9] was “inactive”. It also gave an MIC80 [10] greater than 64 µg/mL, an MIC80 [11] of 64 µg/mL (≈ 155 µM) and an MIC80 [12] of 2 µg/mL. It also gave an MIC80 [13] of 2 µg/mL, an MIC80 [14] of 2 µg/mL and an MIC80 [15] of 2 µg/mL. The Activity [16] was “Active”, the inhibition [17] was “inactive” and the IC50 [18] was 2.23 µM. It also gave an IC50 [19] of 9.64 µM, an IC50 [20] of 11.5 µM and an IC50 [21] of 12.2 µM. For the same compound, the Activity [22] was “Active”, the Activity [23] was “Active” and the Activity [24] was “Active”. The Activity [25] was “Active”, the inhibition [26] was “Active” and the Activity [27] was “inactive”. For the same compound, the Activity [28] was “Active”.
